Assay results reported in ChEMBL document CHEMBL1137649, “Mupirocin-resistant, methicillin-resistant Staphylococcus aureus strains in Canadian hospitals” (2007).
≈ marks a conversion by molar mass, not a printed value.

Tests used:
Type in all cases: functional
[1] = tested on: Staphylococcus aureus; experiment: Antimicrobial activity against mupirocin-resistant methicillin-resistant Staphylococcus aureus assessed as resistant rate by broth microdilution method
Method in brief: (§1)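 Clinical MRSA isolates (4,980) from 32 Canadian hospitals, 1995–2004, confirmed by multiplex PCR for mecA and nuc. Susceptibility done by broth microdilution following CLSI guidelines. Inducible clindamycin resistance in macrolide-resistant isolates detected by standardized disk approximation test. Isolates grouped as high-level mupirocin-resistant or mupirocin-susceptible. Resistance rates expressed as percentage of isolates per group.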

[2] = tested on: Staphylococcus aureus; experiment: Antimicrobial activity against mupirocin-resistant methicillin-resistant Staphylococcus aureus by broth microdilution method; method in brief: as §1
[3] = tested on: Staphylococcus aureus; experiment: Antimicrobial activity against mupirocin-susceptible methicillin-resistant Staphylococcus aureus assessed as resistant rate by broth microdilution method; method in brief: as §1
[4] = tested on: Staphylococcus aureus; experiment: Antimicrobial activity against mupirocin-susceptible methicillin-resistant Staphylococcus aureus by broth microdilution method; method in brief: as §1

Structure (SMILES) | Activity [1] [%] | MIC [2] [µg/mL] | MIC90 [2] [µg/mL] | Activity [3] [%] | MIC [4] [µg/mL] | MIC90 [4] [µg/mL]
CC(=O)NC[C@H]1CN(c2ccc(N3CCOCC3)c(F)c2)C(=O)O1 [LINEZOLID] | 0 | ≥ 512 | 2 (≈ 5.93 µM) | 0 | ≤ 4 | 1 (≈ 2.96 µM)
CC(=O)O[C@H]1C[C@@]2(C)[C@@H](C[C@@H](O)[C@H]3[C@@]4(C)CC[C@@H](O)[C@@H](C)[C@@H]4CC[C@@]32C)/C1=C(\CCC=C(C)C)C(=O)O [FUSIDIC ACID] | 21 | ≥ 512 | > 8 | 4 | ≤ 0.5 | 0.5 (≈ 0.968 µM)
CO[C@H]1/C=C/O[C@@]2(C)Oc3c(C)c(O)c4c(O)c(c(/C=N/N5CCN(C)CC5)c(O)c4c3C2=O)NC(=O)/C(C)=C\C=C\[C@H](C)[C@H](O)[C@@H](C)[C@@H](O)[C@@H](C)[C@H](OC(C)=O)[C@@H]1C [RIFAMPIN] | 4 | ≥ 512 | < 0.5 | 2 | ≤ 4 | < 0.5
CCC[C@@H]1C[C@@H](C(=O)N[C@@H]([C@H]2O[C@H](SC)[C@H](O)[C@@H](O)[C@H]2O)[C@H](C)Cl)N(C)C1 [CLINDAMYCIN] | 85 | ≥ 512 | > 8 | 86 | ≤ 4 | > 8
C/C(=C\C(=O)OCCCCCCCCC(=O)O)C[C@@H]1OC[C@H](C[C@@H]2O[C@H]2[C@@H](C)[C@H](C)O)[C@@H](O)[C@H]1O [MUPIROCIN] | 100 | ≥ 512 | > 512 | 0 | ≤ 4 | 0.5 (≈ 0.999 µM)
CN[C@H](CC(C)C)C(=O)N[C@H]1C(=O)N[C@@H](CC(N)=O)C(=O)N[C@H]2C(=O)N[C@H]3C(=O)N[C@H](C(=O)N[C@H](C(=O)O)c4cc(O)cc(O)c4-c4cc3ccc4O)[C@H](O)c3ccc(c(Cl)c3)Oc3cc2cc(c3O[C@@H]2O[C@H](CO)[C@@H](O)[C@H](O)[C@H]2O[C@H]2C[C@](C)(N)[C@H](O)[C@H](C)O2)Oc2ccc(cc2Cl)[C@H]1O [VANCOMYCIN] | 0 | ≥ 512 | 1 (≈ 0.69 µM) | 0 | ≤ 4 | 1 (≈ 0.69 µM)
O=C(O)c1cn(C2CC2)c2cc(N3CCNCC3)c(F)cc2c1=O [CIPROFLOXACIN] | 75 | ≥ 512 | > 8 | 90 | ≤ 4 | > 8
CN(C)[C@@H]1C(O)=C(C(N)=O)C(=O)[C@@]2(O)C(O)=C3C(=O)c4c(O)cccc4[C@@](C)(O)[C@H]3C[C@@H]12 [TETRACYCLINE] | 7 | ≥ 512 | < 4 | 23 | ≤ 4 | > 16
CC[C@H]1OC(=O)[C@H](C)[C@@H](O[C@H]2C[C@@](C)(OC)[C@@H](O)[C@H](C)O2)[C@H](C)[C@@H](O[C@@H]2O[C@H](C)C[C@H](N(C)C)[C@H]2O)[C@](C)(O)C[C@@H](C)C(=O)[C@H](C)[C@@H](O)[C@]1(C)O [ERYTHROMYCIN] | 86 | ≥ 512 | > 8 | 94 | ≤ 4 | > 8
